The record followed here is ChEMBL document CHEMBL1121551, “Amino acid and dipeptide derivatives of daunorubicin. 2. Cellular pharmacology and antitumor activity on L1210 leukemic cells in vitro and in vivo” (1980).

Assay [1] relates to Mus musculus. In words: Chemotherapeutic activity was evaluated by measuring number of survivors on day 30 / total number of mice at 66 mg/kg/day, sc; 0/9. The assay is classed as functional.
The subject of assay [2] is Mus musculus. In words: Chemotherapeutic activity was evaluated by measuring mean tumor diameter on day 8 at 66 mg/kg/day, iv.
Assay [3] relates to Mus musculus. Nature of the assay: Chemotherapeutic activity was evaluated by measuring number of survivors on day 30 / total number of mice at 60 mg/kg/day, sc; 0/18. The assay is classed as functional.
For assay [4], the system named is Mus musculus. Nature of the assay: Chemotherapeutic activity was evaluated by measuring percent change in weight on day 8 at 50(mg/kg)/day, iv. The class given is functional. The method in brief: (§1)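 Female DBA2 mice were inoculated iv on day 0 with 10^4 L1210 leukemic cells. Drugs were given iv on days 1 and 2 at the stated daily dose. Percent body weight change was recorded on day 8, and weight loss served as the index of general toxicity.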

For assay [5], the system named is Mus musculus. Nature of the assay: Chemotherapeutic activity was evaluated by measuring the percent increase in life span of female DBA2 mice intravenously inoculated with L1210 leukemia at 50(mg/kg)/day, iv. The class given is functional. The essentials:
(§2)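 Female DBA2 mice given 10^4 L1210 cells iv on day 0; cells harvested from a 6- to 8-day-old ascitic L1210 form. Drug given iv on days 1 and 2 at the stated daily dose. Read-outs are % increase in life span and the number of mice alive on day 30 over the total.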

For assay [6], the system named is Mus musculus. Nature of the assay: Percent increase in life span of female DBA2 mice subcutaneously inoculated with L1210 leukemia at 60 mg/kg/day, iv.
Assay [7] has as its system Mus musculus. In words: Chemotherapeutic activity was evaluated by measuring mean tumor diameter on day 12 at 66 mg/kg/day, iv.
For assay [8], the system named is Mus musculus. In words: Chemotherapeutic activity was evaluated by measuring mean tumor diameter on day 8 at 60 mg/kg/day, iv.
The test system of assay [9] is Mus musculus. Nature of the assay: Chemotherapeutic activity was evaluated by measuring number of survivors on day 30 / total number of mice at 50(mg/kg)/day, iv; 0/7. The assay is classed as functional. The method in brief:
as §2

In assay [10] the test system is Mus musculus. In words: Chemotherapeutic activity was evaluated by measuring percent change in weight on day 8 at 60 mg/kg/day, sc. The class given is functional. The essentials:
(§3)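 Drugs were given iv on days 1 and 2 at the stated daily dose. Average tumor diameter was estimated daily with calipers, and body weight change was recorded on day 8. Results from several experiments are given as mean ± SD.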

For assay [11], the system named is Mus musculus. In words: Chemotherapeutic activity was evaluated by measuring percent change in weight on day 8 at 66 mg/kg/day, sc. The class given is functional. The method in brief:
as §3

The subject of assay [12] is Mus musculus. In words: Percent increase in life span of female DBA2 mice subcutaneously inoculated with L1210 leukemia at 66 mg/kg/day, iv.
Assay [13] has as its system Mus musculus. Nature of the assay: Percent increase in life span of female DBA2 mice subcutaneously inoculated with L1210 leukemia at 10 mg/kg/day, iv.
In assay [14] the test system is Mus musculus. In words: Chemotherapeutic activity was evaluated by measuring percent change in weight on day 8 at 12(mg/kg)/day, sc. The assay is classed as functional.
For assay [15], the system named is Mus musculus. In words: Chemotherapeutic activity was evaluated by measuring number of survivors on day 30 / total number of mice at 10 mg/kg/day, sc; 0/58. The assay is classed as functional.
Assay [16] deals with Mus musculus. In words: Chemotherapeutic activity was evaluated by measuring mean tumor diameter on day 12 at 12(mg/kg)/day, sc. The assay is classed as functional.
Assay [17] concerns Mus musculus. In words: Chemotherapeutic activity was evaluated by measuring mean tumor diameter on day 12 at 11 mg/kg/day, iv.
In assay [18] the test system is Mus musculus. In words: Chemotherapeutic activity was evaluated by measuring the percent increase in life span of female DBA2 mice intravenously inoculated with L1210 leukemia at 12(mg/kg)/day, iv. The assay is classed as functional. The essentials: as §2
Assay [19] deals with Mus musculus. In words: Chemotherapeutic activity was evaluated by measuring number of survivors on day 30 / total number of mice at 11 mg/kg/day, sc; 3/37. The class given is functional.
Assay [20] relates to Mus musculus. In words: Chemotherapeutic activity was evaluated by measuring number of survivors on day 30 / total number of mice at 10 mg/kg/day, iv; 0/18. The class given is functional. The essentials: as §2
The test system of assay [21] is Mus musculus. In words: Chemotherapeutic activity was evaluated by measuring percent change in weight on day 8 at 11 mg/kg/day, iv. The class given is functional. The method in brief:
as §1

Assay [22] has as its system Mus musculus. In words: Chemotherapeutic activity was evaluated by measuring mean tumor diameter on day 8 at 11 mg/kg/day, iv.
The test system of assay [23] is Mus musculus. In words: Chemotherapeutic activity was evaluated by measuring number of survivors on day 30 / total number of mice at 12(mg/kg)/day, sc; 3/36. The assay is classed as functional.
Assay [24] relates to Mus musculus. Nature of the assay: Chemotherapeutic activity was evaluated by measuring percent change in weight on day 8 at 11 mg/kg/day, sc. The class given is functional. The essentials:
as §3

The test system of assay [25] is Mus musculus. In words: Chemotherapeutic activity was evaluated by measuring percent change in weight on day 8 at 12(mg/kg)/day, iv. The assay is classed as functional. The essentials:
as §1

Assay [26] concerns Mus musculus. Nature of the assay: Chemotherapeutic activity was evaluated by measuring the percent increase in life span of female DBA2 mice subcutaneously inoculated with L1210 leukemia at 12(mg/kg)/day, sc. The class given is functional.
For assay [27], the system named is Mus musculus. In words: Chemotherapeutic activity was evaluated by measuring mean tumor diameter on day 12 at 10 mg/kg/day, iv.
For assay [28], the system named is Mus musculus. In words: Percent increase in life span of female DBA2 mice subcutaneously inoculated with L1210 leukemia at 11 mg/kg/day, iv.
Assay [29] deals with Mus musculus. In words: Chemotherapeutic activity was evaluated by measuring the percent increase in life span of female DBA2 mice intravenously inoculated with L1210 leukemia at 11 mg/kg/day, iv. The class given is functional. The method in brief: as §2
In assay [30] the test system is Mus musculus. In words: Chemotherapeutic activity was evaluated by measuring number of survivors on day 30 / total number of mice at 11 mg/kg/day, iv; 0/37. The class given is functional. The method in brief:
as §2

Assay [31] relates to Mus musculus. In words: Chemotherapeutic activity was evaluated by measuring percent change in weight on day 8 at 10 mg/kg/day, iv. The assay is classed as functional. The essentials:
as §1

Assay [32] relates to Mus musculus. Nature of the assay: Chemotherapeutic activity was evaluated by measuring number of survivors on day 30 / total number of mice at 12(mg/kg)/day, iv; 6/34. The assay is classed as functional. The method in brief:
as §2

Assay [33] concerns Mus musculus. Nature of the assay: Chemotherapeutic activity was evaluated by measuring percent change in weight on day 8 at 10 mg/kg/day, sc. The assay is classed as functional. The method in brief: as §3
In assay [34] the test system is Mus musculus. Nature of the assay: Chemotherapeutic activity was evaluated by measuring mean tumor diameter on day 8 at 10 mg/kg/day, iv.
For assay [35], the system named is Mus musculus. Nature of the assay: Chemotherapeutic activity was evaluated by measuring the percent increase in life span of female DBA2 mice intravenously inoculated with L1210 leukemia at 10 mg/kg/day, iv. The assay is classed as functional. The essentials:
as §2

For `COc1cccc2c1C(=O)c1c(O)c3c(c(O)c1C2=O)C[C@@](O)(C(C)=O)C[C@@H]3O[C@H]1C[C@H](NC(=O)[C@H](C)N)[C@H](O)[C@H](C)O1`, the Survivors with Mus musculus [1], in the assay with Mus musculus [3] and in the assay with Mus musculus [9] was 0 each time. Also, the values for the Diameter in the assay on Mus musculus [2], in the assay with Mus musculus [7] and with Mus musculus [8] were 0 mm, 4.2 mm and 1.3 mm, respectively. In addition, the Weight change is -4.4% with Mus musculus [4], -5.9% in the assay on Mus musculus [10] and -8.5% in the assay with Mus musculus [11]. Besides, the values for the Increase in life-span with Mus musculus [5], in the assay on Mus musculus [6] and with Mus musculus [12] were 14%, 37% and 61%, respectively.

Take `COc1cccc2c1C(=O)c1c(O)c3c(c(O)c1C2=O)C[C@@](O)(C(C)=O)C[C@@H]3O[C@H]1C[C@H](N)[C@H](O)[C@H](C)O1` [DAUNORUBICIN]: the Increase in life-span is reported as 65% in the assay with Mus musculus [13]; 123% in the assay with Mus musculus [18]; 83% with Mus musculus [26]; 67% in the assay with Mus musculus [28]; 66% with Mus musculus [29]; 42% in the assay with Mus musculus [35]. Besides, the Weight change in the assay with Mus musculus [14] was -6.3%; in the assay with Mus musculus [21], -3.2%; in the assay on Mus musculus [24], -5.9%; in the assay on Mus musculus [25], -8.4%; in the assay on Mus musculus [31] it was -1.1%; with Mus musculus [33], -4.3%. The Survivors in the assay with Mus musculus [15] is listed as 0; with Mus musculus [19], 3; with Mus musculus [20], 0; with Mus musculus [23], 3; with Mus musculus [30], 0; in the assay on Mus musculus [32] it was 6. Also, the Diameter turned out to be 2 mm with Mus musculus [16]; 2.9 mm in the assay with Mus musculus [17]; 0.4 mm in the assay on Mus musculus [22]; 4.1 mm in the assay with Mus musculus [27]; 0.3 mm with Mus musculus [34].
